Molecules are shown by their SMILES. Activity calls are given as the source filed them. Unless noted, no stated cut-off is given here; in the data, active means inhibition above about 30%; inactive means the rest.

Experiment [1] is described as follows: Her2 expression decrease, cell viability multiplex – SKBR3 breast tumor cells, AlphaScreen, ATP viability, primary screen (AID 461;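 active means Her2 level under about 52% in both replicate screens, with viability over 70% of control, limit read from the data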;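 on Her2 level: lower value means less Her2 protein in the cells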;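 on viability: percent of carrier control wells set as 100% viability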). The following applies: SKBR3 Her2 protein level, 18-24 h, measured here: SKBR3 viability, ATP luminescence, at 10 µM. (Bead proximity is the source of the signal in Alpha formats.)
For experiment [2], the target named is Receptor tyrosine-protein kinase erbB-2 (Homo sapiens) (UniProt P04626). Described as above. The following applies: 18-24 h, at 10 µM, stronger effect = lower value.
The nature of experiment [3]: reduced viability of SK-BR-3 breast cancer cells – cell-based, 24 h, human, pilot screen (AID 572;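 active means viability at or below 10% of carrier control in both of two separate runs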;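 further: compound exposure lasted between 18 and 24 h rather than exactly 24 h; 100% = carrier-treated control wells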). The following applies: SK-BR-3 viability, CellTiter-Glo luminescence, at 10 µM, stronger effect = lower value.
The nature of experiment [4]: HUVEC growth inhibition – cell-based, human, primary screen (AID 575;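 active means viability at or below 30% in both replicate assays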;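 further: 100% = median of untreated cell wells with 0.1% DMSO on each plate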). The following applies: HUVEC proliferation, CellTiter-Glo luminescence, 72 h; at 10 µM; stronger effect = lower value. The method, boiled down:
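Material: primary human umbilical vein endothelial cells / Schedule: 72 h exposure, 37 °C, 5% CO2, 30 min RT equilibration / Signal: ATP-based CellTiter-Glo luminescent read / Read-out basis: percent of median DMSO-control luminescence / Control set: 32 DMSO-only cell-control wells (high), 32 MePR drug-control wells (low) per plate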

Experiment [5] in a line: H69AR cell proliferation blockers – human, duplicate replicates, primary screen (AID 580;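 active means viability at or under a set limit in both replicates, limit being median viability minus 3 SD, cut at about 48% in these data, passing the limit was not always enough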;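 further: 100% = mean luminescence of untreated wells and 0% = no signal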). The following applies: H69AR lung tumor cells viability, ATP luminescence, 72 h; at 10 µM; stronger effect = lower value.
Experiment [6] is described as follows: MRP1 drug-resistance reversers in H69AR cells – cell-based, doxorubicin co-treatment, pilot screen (AID 601;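 active means viability loss from added drug above about 55%, and viability with drug at most 40%, in both replicates, limit read from the data, passing the limit was not always enough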). The following applies: CellTiter-Glo, 72 h, at 10 µM; for differential viability (reversal): stronger effect = higher value.
A short description of experiment [7]: yeast transport mutant growth inhibition pilot in 384-well plates, post-Golgi transport modulator project (AID 636; in the data active means inhibition above about 31%). The following applies: absorbance 615 nm, about 18 h, stronger effect = higher value.
Experiment [8] is described as follows: growth suppression of yeast trafficking mutant, preliminary HTS, modulators of trafficking downstream of Golgi apparatus project, 1536-format plate, OD 615 nm (AID 637). The following applies: yeast transport mutant growth, absorbance 615 nm, 18 h; stronger effect = higher value.
[9] abbreviates: H69AR cells + 2 uM doxorubicin, measured here: viability with 2 uM doxorubicin, stronger effect = lower value.
Where [10] appears, read: H69AR cells, compound alone cytotoxicity.

Chain of Receptor tyrosine-protein kinase erbB-2 (Homo sapiens) (P04626 whole entry, looked up): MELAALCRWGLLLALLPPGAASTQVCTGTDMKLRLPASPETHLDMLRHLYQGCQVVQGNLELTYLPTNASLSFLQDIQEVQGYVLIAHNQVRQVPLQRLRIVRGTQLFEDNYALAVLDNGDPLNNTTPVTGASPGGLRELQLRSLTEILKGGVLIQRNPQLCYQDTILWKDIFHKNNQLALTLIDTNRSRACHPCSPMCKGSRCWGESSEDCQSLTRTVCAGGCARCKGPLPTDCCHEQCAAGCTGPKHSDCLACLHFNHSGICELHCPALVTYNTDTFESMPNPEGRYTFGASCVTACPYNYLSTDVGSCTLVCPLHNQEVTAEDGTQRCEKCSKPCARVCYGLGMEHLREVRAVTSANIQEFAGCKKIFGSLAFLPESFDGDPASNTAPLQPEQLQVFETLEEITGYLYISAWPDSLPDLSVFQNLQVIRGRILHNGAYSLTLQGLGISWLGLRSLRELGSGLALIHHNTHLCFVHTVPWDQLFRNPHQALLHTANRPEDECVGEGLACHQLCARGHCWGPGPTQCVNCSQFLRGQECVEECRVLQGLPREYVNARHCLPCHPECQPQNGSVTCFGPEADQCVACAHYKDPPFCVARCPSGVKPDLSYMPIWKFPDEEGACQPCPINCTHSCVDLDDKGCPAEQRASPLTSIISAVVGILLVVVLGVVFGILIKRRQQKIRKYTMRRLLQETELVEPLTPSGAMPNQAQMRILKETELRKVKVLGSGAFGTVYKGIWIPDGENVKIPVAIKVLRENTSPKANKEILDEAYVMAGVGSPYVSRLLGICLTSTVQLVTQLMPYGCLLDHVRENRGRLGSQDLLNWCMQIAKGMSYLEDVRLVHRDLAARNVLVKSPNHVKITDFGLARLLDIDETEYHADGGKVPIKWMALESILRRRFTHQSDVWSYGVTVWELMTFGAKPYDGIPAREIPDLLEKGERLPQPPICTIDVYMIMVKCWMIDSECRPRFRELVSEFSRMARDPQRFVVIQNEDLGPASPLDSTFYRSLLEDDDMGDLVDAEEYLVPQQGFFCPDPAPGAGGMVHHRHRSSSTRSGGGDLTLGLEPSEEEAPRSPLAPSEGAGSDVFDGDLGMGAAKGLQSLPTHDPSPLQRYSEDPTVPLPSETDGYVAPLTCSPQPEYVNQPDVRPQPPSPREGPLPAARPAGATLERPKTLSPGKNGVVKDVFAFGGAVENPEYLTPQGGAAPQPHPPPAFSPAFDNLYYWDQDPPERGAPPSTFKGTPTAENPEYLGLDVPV

Take `Cc1ccc(S(=O)(=O)CC(=O)N2CCCCCC2)cc1`: the viability was 85.5% in experiment [1]; 85.5% (inactive) in experiment [3]; 78.1% (inactive) in experiment [4]; 92.7% (inactive) in experiment [5]; 90.7% in experiment [6] (setting [9]); 92.7% in experiment [6] (setting [10]). Also, in experiment [2], the Her2 level is 100% (inactive). Besides, the differential viability (reversal) in experiment [6] (H69AR cells + 2 uM doxorubicin) was 1.99% (inactive). The inhibition in experiment [7] is -5% (inactive); in experiment [8], -6.07% (inactive).
As for `O=C(Nc1ccc(OC(=O)c2ccco2)cc1)c1ccco1`, the viability in experiment [1] was 96.5%; in experiment [3], 96.5% (inactive); in experiment [4], 103% (inactive); in experiment [5] it was 85.3% (inactive); in experiment [6] (setting [9]), 95.7%; in experiment [6] (setting [10]), 85.3%. The Her2 level in experiment [2] is 99.5% (inactive). Further, the differential viability (reversal) in experiment [6] (H69AR cells + 2 uM doxorubicin) is -10.4% (inactive). For the same molecule, the inhibition is -5.73% (inactive) in experiment [7] and -10.5% (inactive) in experiment [8].
For the molecule `O=C(c1ccc(Br)o1)N(c1ccc(Br)cc1)C1C=CS(=O)(=O)C1` (stereo not given), the viability was 89% in experiment [1]; 89% (inactive) in experiment [3]; 80% (inactive) in experiment [4]; 87% (inactive) in experiment [5]; 81.7% in experiment [6] (setting [9]); 87% in experiment [6] (setting [10]). Also, the Her2 level in experiment [2] is 156% (inactive). For the same molecule, the differential viability (reversal) in experiment [6] (H69AR cells + 2 uM doxorubicin) is 5.32% (inactive). Further, the inhibition was 5% (inactive) in experiment [7] and 21% (inactive) in experiment [8].
Consider `CCOc1ccc(OCC)c(NC(=O)CN2CCN(C(=O)c3ccco3)CC2)c1`, for which the viability is 75% in experiment [1]; 75% (inactive) in experiment [3]; 82.4% (inactive) in experiment [4]; 68.8% (inactive) in experiment [5]; 30.6% in experiment [6] (setting [9]); 68.8% in experiment [6] (setting [10]). The Her2 level in experiment [2] is 103% (inactive). The differential viability (reversal) in experiment [6] (H69AR cells + 2 uM doxorubicin) was 38.1% (inactive). Besides, the inhibition in experiment [7] is 4.81% (inactive); in experiment [8], -7.3% (inactive).
With `Cc1ccccc1-c1noc(N)c1C#N`, the viability in experiment [1] is 110%; in experiment [3], 110% (inactive); in experiment [4], 92.3% (inactive); in experiment [5], 90% (inactive); in experiment [6] (setting [9]), 88.6%; in experiment [6] (setting [10]) it was 90%. Moreover, in experiment [2], the Her2 level was 70.5% (inactive). The differential viability (reversal) in experiment [6] (H69AR cells + 2 uM doxorubicin) is 1.42% (inactive). In addition, the inhibition in experiment [7] is -5.68% (inactive); in experiment [8] it was 4% (inactive).
For `CC(Oc1ccccc1)C(=O)N1CCCc2ccccc21` (stereo not given), the viability is 101% in experiment [1]; 101% (inactive) in experiment [3]; 95.4% (inactive) in experiment [4]; 94.3% (inactive) in experiment [5]; 89.8% in experiment [6] (setting [9]); 94.3% in experiment [6] (setting [10]). In experiment [2], the Her2 level is 104% (inactive). The differential viability (reversal) in experiment [6] (H69AR cells + 2 uM doxorubicin) is 4.51% (inactive). The inhibition in experiment [7] is -1.76% (inactive); in experiment [8], -4.33% (inactive).
As for `COC(=O)CCN1CCC(C(N)=O)CC1`, the viability was 100% in experiment [1]; 100% (inactive) in experiment [3]; 102% (inactive) in experiment [4]; 100% (inactive) in experiment [5]; 85.1% in experiment [6] (setting [9]); 100% in experiment [6] (setting [10]). Moreover, the Her2 level in experiment [2] was 113% (inactive). Moreover, the differential viability (reversal) in experiment [6] (H69AR cells + 2 uM doxorubicin) is 15% (inactive). Further, the inhibition in experiment [7] was -6.8% (inactive); in experiment [8] it was 2.46% (inactive).
In the case of `COc1cc(-c2c(C#N)c(N)nc3c2CCCC3)cc(OC)c1OC`, the viability in experiment [1] was 89%; in experiment [3], 89% (inactive); in experiment [4], 74.2% (inactive); in experiment [5] it was 76.4% (inactive); in experiment [6] (setting [9]) it was 86.1%; in experiment [6] (setting [10]) it was 76.4%. Further, the Her2 level in experiment [2] is 72% (inactive). For the same molecule, the differential viability (reversal) in experiment [6] (H69AR cells + 2 uM doxorubicin) was -9.71% (inactive). For the same molecule, the results for the inhibition in experiment [7] and in experiment [8] were -2.63% (inactive) and 3.39% (inactive), respectively.
Take `CC1(C)Cc2c(sc3c2C2=NCCN2C=N3)CO1`: the viability in experiment [1] was 111%; in experiment [3], 111% (inactive); in experiment [4], 91.5% (inactive); in experiment [5], 90.9% (inactive); in experiment [6] (setting [9]), 89.2%; in experiment [6] (setting [10]), 90.9%. Also, the Her2 level in experiment [2] was 104% (inactive). Moreover, in experiment [6] (H69AR cells + 2 uM doxorubicin), the differential viability (reversal) was 1.75% (inactive). For the same molecule, the inhibition in experiment [7] was -3.82% (inactive); in experiment [8] it was -4.55% (inactive).
Take `COc1cc(C)c(-c2cc(C(=O)O)c(C)o2)cc1C(C)C`: the viability was 99.5% in experiment [1]; 99.5% (inactive) in experiment [3]; 95.7% (inactive) in experiment [4]; 91.8% (inactive) in experiment [5]; 85% in experiment [6] (setting [9]); 91.8% in experiment [6] (setting [10]). The Her2 level in experiment [2] is 88% (inactive). Further, the differential viability (reversal) in experiment [6] (H69AR cells + 2 uM doxorubicin) is 6.8% (inactive). Moreover, the inhibition in experiment [7] is -3.87% (inactive); in experiment [8], -5.4% (inactive).
`O=C(Nc1cccnc1N1CCOCC1)c1ccco1`: the viability in experiment [1] is 110%; in experiment [3], 110% (inactive); in experiment [4] it was 115% (inactive); in experiment [5], 92% (inactive); in experiment [6] (setting [9]), 84.2%; in experiment [6] (setting [10]) it was 92%. Further, in experiment [2], the Her2 level is 86% (inactive). Further, the differential viability (reversal) in experiment [6] (H69AR cells + 2 uM doxorubicin) was 7.89% (inactive). For the same molecule, the inhibition was -7.3% (inactive) in experiment [7] and -4.67% (inactive) in experiment [8].
In the case of `CCCOc1ccc(OCCSc2ncccn2)cc1`, the viability in experiment [1] was 97%; in experiment [3], 97% (inactive); in experiment [4], 99.6% (inactive); in experiment [5] it was 102% (inactive); in experiment [6] (setting [9]) it was 83.1%; in experiment [6] (setting [10]) it was 102%. Moreover, the Her2 level in experiment [2] was 91% (inactive). For the same molecule, the differential viability (reversal) in experiment [6] (H69AR cells + 2 uM doxorubicin) was 18.8% (inactive). Further, the figures for the inhibition in experiment [7] and in experiment [8] were -6.67% (inactive) and -0.79% (inactive), respectively.
Turning to `COc1ccc2c(c1OC)C(=O)N(c1ccc3c(c1)CCC3)C2=O`, the viability in experiment [1] is 96.5%; in experiment [3], 96.5% (inactive); in experiment [4], 90.3% (inactive); in experiment [5] it was 107% (inactive); in experiment [6] (setting [9]), 94.9%; in experiment [6] (setting [10]), 107%. Further, in experiment [2], the Her2 level is 100% (inactive). Also, the differential viability (reversal) in experiment [6] (H69AR cells + 2 uM doxorubicin) was 12.6% (inactive). The inhibition in experiment [7] was -3.07% (inactive); in experiment [8], 25.7% (inactive).
Turning to `COc1ccc2c(c1)C(C)=CC(C)(C)N2C(=O)CSc1nnc(-c2ccc(C)cc2)o1`, the viability in experiment [1] was 98.5%; in experiment [3], 98.5% (inactive); in experiment [4], 53.2% (inactive); in experiment [5], 93.9% (inactive); in experiment [6] (setting [9]), 91.8%; in experiment [6] (setting [10]) it was 93.9%. In addition, the Her2 level in experiment [2] is 99% (inactive). For the same molecule, the differential viability (reversal) in experiment [6] (H69AR cells + 2 uM doxorubicin) is 2.13% (inactive). Further, the values for the inhibition in experiment [7] and in experiment [8] were 31% (active) and -1% (inactive), respectively.
For the molecule `COC(=O)c1ccccc1NC(=O)CSc1nnc(-c2ccncc2)o1`, the viability in experiment [1] was 98%; in experiment [3], 98% (inactive); in experiment [4], 103% (inactive); in experiment [5], 101% (inactive); in experiment [6] (setting [9]) it was 92.4%; in experiment [6] (setting [10]) it was 101%. Further, the Her2 level in experiment [2] was 81.5% (inactive). For the same molecule, the differential viability (reversal) in experiment [6] (H69AR cells + 2 uM doxorubicin) was 8.3% (inactive). For the same molecule, the figures for the inhibition in experiment [7] and in experiment [8] were -4.67% (inactive) and 0.95% (inactive), respectively.
As for `CN(c1ccccc1C(N)=O)S(=O)(=O)c1ccccc1`, the viability in experiment [1] was 105%; in experiment [3], 105% (inactive); in experiment [4], 101% (inactive); in experiment [5], 92.7% (inactive); in experiment [6] (setting [9]), 85.7%; in experiment [6] (setting [10]), 92.7%. Moreover, the Her2 level in experiment [2] was 86% (inactive). For the same molecule, the differential viability (reversal) in experiment [6] (H69AR cells + 2 uM doxorubicin) was 7.05% (inactive). The inhibition in experiment [7] was -6.53% (inactive); in experiment [8], -0.48% (inactive).

In general, viability refers to a read-out of living cells in per cent, often relative to untreated cells. Usually inhibition stands for the relative decrease from the control value, in per cent.

For the origin of these results see PubChem BioAssay.
